In ChEMBL document CHEMBL5712903, “Limitations of current in vitro models for testing the clinical potential of epigenetic inhibitors for treatment of pediatric ependymoma” (Oncotarget, 2018):
Calls of active or inactive are those of the source. No cut-off for these calls is given here.

Columns and labels:
[1] = Antiproliferative activity against human BXD-1425EPN cells assessed as reduction in cell viability incubated for 144 hrs by MTT assay; assay type: functional, cell-based
Outline: (§1)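 Ependymoma cells were seeded in 96-well plates and left overnight, then given decitabine or DMSO vehicle. Decitabine was replenished at 24 and 48 hrs, and MTT viability was read 144 hrs after the start. BXD-1425EPN and DKFZ-EP1 were grown in DMEM with 10% FBS; EPN1, EPN8, EPN9 and EPN10 in DMEM with 15% FBS. Triplicates, three independent repeats, % viable versus vehicle; IC50 estimated from dose-response curves.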

[2] = Antiproliferative activity against human DKFZ-EP1 cells assessed as reduction in cell viability incubated for 144 hrs by MTT assay; assay type: functional, cell-based; conditions: DKFZ-EP1, 144 h; outline: as §1
BXD-1425EPN = experiment: Induction of cell death in human BXD-1425EPN cells incubated for 144 hrs by LDH release assay; assay type: functional, cell-based
Outline: (§2)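 LDH cytotoxicity kit read-out of cell death after 144 hrs of decitabine or vehicle exposure. Cells were plated in 96 wells and left overnight before dosing, with decitabine replenished at 24 and 48 hrs. Triplicates in three independent repeats. All drugs were dissolved in DMSO.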

EPN9 = experiment: Induction of cell death in human EPN9 cells incubated for 144 hrs by LDH release assay; assay type: functional, cell-based; outline: as §2
[3] = Antiproliferative activity against human EPN8 cells assessed as reduction in cell viability incubated for 144 hrs by MTT assay; assay type: functional, cell-based; conditions: EPN8, 144 h; outline: as §1
[4] = Antiproliferative activity against human EPN10 cells assessed as reduction in cell viability incubated for 144 hrs by MTT assay; assay type: functional, cell-based; conditions: EPN10, 144 h; outline: as §1
[5] = Antiproliferative activity against human EPN1 cells assessed as reduction in cell viability incubated for 144 hrs by MTT assay; assay type: functional, cell-based; conditions: EPN1, 144 h; outline: as §1
EPN1 = experiment: Induction of cell death in human EPN1 cells incubated for 144 hrs by LDH release assay; assay type: functional, cell-based; outline: as §2
[6] = Antiproliferative activity against human EPN9 cells assessed as reduction in cell viability incubated for 144 hrs by MTT assay; assay type: functional, cell-based; conditions: EPN9, 144 h; outline: as §1
DKFZ-EP1 = experiment: Induction of cell death in human DKFZ-EP1 cells incubated for 144 hrs by LDH release assay; assay type: functional, cell-based; outline: as §2
[7] = Cytotoxicity against human fetal NSC assessed as reduction in cell vaibility incubated for 48 hrs by alamar blue assay; conditions: human fetal neural stem cells (NSC)
[8] = target: Histone-lysine N-methyltransferase EZH2 (Homo sapiens) (UniProt Q15910); experiment: Inhibition of EZH2 in human EPN9 cells assessed as increase in decitabine induced cytotoxicity at 2.5 to 80 uM measured after 96 hrs in presence of decitabine by MTT assay; assay type: cell-based; conditions: dose 2.5-80 µM
Outline: (§3)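 Cells were pretreated 48 hrs with decitabine, then GSK343 was added and incubation continued for a further 96 hrs before MTT viability was read. Drugs were at a fixed ratio from single-agent IC50s (0.125–4 times IC50). Triplicates, three independent repeats, % versus vehicle.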

[9] = target: Histone-lysine N-methyltransferase EZH2 (Homo sapiens) (UniProt Q15910); experiment: Inhibition of EZH2 in human EPN1 cells assessed as increase in cell death incubated for 120 hrs by LDH release assay; assay type: cell-based
Outline: (§4)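 GSK343 or vehicle was added to cells plated in 96 wells the previous day. Drug was replenished after 72 hrs, and cell death was measured by LDH release kit at 120 hrs. Each condition in triplicate, three independent repeats.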

[10] = target: Histone-lysine N-methyltransferase EZH2 (Homo sapiens) (UniProt Q15910); experiment: Inhibition of EZH2 in human BXD-1425EPN cells assessed as increase in decitabine induced cytotoxicity at 2.5 to 80 uM measured after 96 hrs in presence of decitabine by MTT assay; assay type: cell-based; conditions: dose 2.5-80 µM; outline: as §3
[11] = target: Histone-lysine N-methyltransferase EZH2 (Homo sapiens) (UniProt Q15910); experiment: Inhibition of EZH2 in human DKFZ-EP1 cells assessed as increase in decitabine induced cytotoxicity at 2.5 to 40 uM measured after 96 hrs in presence of decitabine by MTT assay; assay type: cell-based; conditions: dose 2.5-40 µM; outline: as §3
[12] = target: Histone-lysine N-methyltransferase EZH2 (Homo sapiens) (UniProt Q15910); experiment: Inhibition of EZH2 in human DKFZ-EP1 cells assessed as increase in cell death incubated for 120 hrs by LDH release assay; assay type: cell-based; outline: as §4
[13] = target: Histone-lysine N-methyltransferase EZH2 (Homo sapiens) (UniProt Q15910); experiment: Inhibition of EZH2 in human BXD-1425EPN cells assessed as decrease in cell viability at 2.5 to 80 uM incubated for 72 hrs in presence of vorinostat by MTT assay; conditions: dose 2.5-80 µM
[14] = target: Histone-lysine N-methyltransferase EZH2 (Homo sapiens) (UniProt Q15910); experiment: Inhibition of EZH2 in human EPN1 cells assessed as decrease in cell viability at 2.5 to 80 uM incubated for 72 hrs in presence of vorinostat by MTT assay; conditions: dose 2.5-80 µM
[15] = target: Histone-lysine N-methyltransferase EZH2 (Homo sapiens) (UniProt Q15910); experiment: Inhibition of EZH2 in human EPN9 cells assessed as increase in cell death incubated for 120 hrs by LDH release assay; assay type: cell-based; outline: as §4
[16] = target: Histone-lysine N-methyltransferase EZH2 (Homo sapiens) (UniProt Q15910); experiment: Inhibition of EZH2 in human BXD-1425EPN cells assessed as increase in cell death incubated for 120 hrs by LDH release assay; assay type: cell-based; outline: as §4
[17] = target: Histone-lysine N-methyltransferase EZH2 (Homo sapiens) (UniProt Q15910); experiment: Inhibition of EZH2 in human EPN1 cells assessed as increase in decitabine induced cytotoxicity at 2.5 to 80 uM measured after 96 hrs in presence of decitabine by MTT assay; assay type: cell-based; conditions: dose 2.5-80 µM; outline: as §3

Chain of Histone-lysine N-methyltransferase EZH2 (Homo sapiens) (Q15910 whole entry, looked up): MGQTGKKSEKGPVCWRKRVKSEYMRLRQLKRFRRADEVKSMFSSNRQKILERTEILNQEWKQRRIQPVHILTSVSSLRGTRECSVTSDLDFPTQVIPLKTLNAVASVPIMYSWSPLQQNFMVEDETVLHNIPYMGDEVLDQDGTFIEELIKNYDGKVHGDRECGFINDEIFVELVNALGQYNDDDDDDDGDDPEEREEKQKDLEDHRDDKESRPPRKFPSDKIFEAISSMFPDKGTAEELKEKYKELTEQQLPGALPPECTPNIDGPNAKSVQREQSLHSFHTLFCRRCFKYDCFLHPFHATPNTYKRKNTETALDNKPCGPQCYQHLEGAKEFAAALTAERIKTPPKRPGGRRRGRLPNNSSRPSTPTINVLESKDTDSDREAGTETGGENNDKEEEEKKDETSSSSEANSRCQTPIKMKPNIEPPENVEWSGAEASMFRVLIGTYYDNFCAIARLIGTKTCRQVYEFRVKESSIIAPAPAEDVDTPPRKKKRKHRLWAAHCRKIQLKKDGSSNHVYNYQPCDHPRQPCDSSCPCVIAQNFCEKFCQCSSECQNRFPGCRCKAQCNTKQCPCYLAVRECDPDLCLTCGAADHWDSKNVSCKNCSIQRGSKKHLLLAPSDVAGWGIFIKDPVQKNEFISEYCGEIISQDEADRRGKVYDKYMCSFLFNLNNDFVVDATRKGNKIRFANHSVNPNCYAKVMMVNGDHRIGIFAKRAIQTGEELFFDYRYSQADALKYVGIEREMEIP

Nc1ncn([C@H]2C[C@H](O)[C@@H](CO)O2)c(=O)n1 [DECITABINE]
IC50 [1]: 400 nM
IC50 [2]: ≥ 50 nM
Activity (BXD-1425EPN): inactive
Activity (EPN9): inactive
IC50 [3]: 50 nM
IC50 [4]: ≥ 50 nM
IC50 [5]: ≥ 50 nM
Activity (EPN1): inactive
IC50 [6]: ≥ 50 nM
Activity (DKFZ-EP1): inactive

Cc1[nH]c2ccccc2c1CCNCc1ccc(/C=C/C(=O)NO)cc1 [PANOBINOSTAT]
IC50 at 48 h [7]: 80 nM

CCCc1cc(C)[nH]c(=O)c1CNC(=O)c1cc(-c2ccnc(N3CCN(C)CC3)c2)cc2c1cnn2C(C)C
inhibition [8]: inactive
inhibition [9]: Active
inhibition [10]: inactive
inhibition [11]: inactive
inhibition [12]: Active
inhibition [13]: Active
IC50 at 48 h [7]: 9000 nM
inhibition [14]: Active
inhibition [15]: Active
inhibition [16]: Active
inhibition [17]: inactive
